Source: the EternaBench riboswitch data

Test system: MS2 coat protein
Assay: apparent Kd, MS2 coat protein; higher = weaker binding; RNA-MaP array; FMN 200 µM where present
Outline: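 Green signal was scaled to red-channel RNA signal and control-cluster median Fmax, and the apparent Kd was taken as the median of filtered per-cluster binding-curve fits. The binding series used SNAP-549-labelled MS2 coat protein from 0.7 or 1.5 nM, doubling to 3 µM, on designs transcribed by stalled E. coli RNA polymerase on Illumina sequencing-chip clusters. Each series ran without and then with constant ligand in 100 mM Tris-HCl pH 7.5, 80 mM KCl, 4 mM MgCl2, BSA, DTT, yeast tRNA and Tween-20.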

[1] = designed as: ON switch for flavin mononucleotide, no ligand
[2] = ligand present: flavin mononucleotide, designed as: ON switch for flavin mononucleotide
[3] = designed as: OFF switch for flavin mononucleotide, no ligand
[4] = ligand present: flavin mononucleotide, designed as: OFF switch for flavin mononucleotide

Sequence	apparent Kd [1]	apparent Kd [2]	apparent Kd [3]	apparent Kd [4]
AUUUUACAUGAGGAUCACCCAUGUUUUGGUGGAUCAGGAUAUAAAUUGAAUGAGUUUUAGUUAGAAGGGAUAUUUA	67.2 nM	99 nM	–	–
AUUUUGUCAGGAUAUGAUUAGUAGGACGAGAGUGCUACUACUUAGAAGGGACAUGAGGAUCACCCAUGUAUUCC	–	–	17.8 nM	22.2 nM
CAAAGGUGAGGAUAUGCAUAACUAUGACGAAAGUCAUAAACACAUGAGGAUCACCCAUGUAGAAGGCACCACAA	–	–	23.9 nM	18.3 nM
CAACCGUUGCAGAAGGUUAAAUAAUUUCUCAUCUUGUUUACAUGAGGAUCACCCAUGUAUUUGUUGAAGGAUAUGCAAGUGUUG	–	–	8.58 nM	8.21 nM
CAAGGCGGUGAAGGAUAUACACGGGCGUUGCCAAACAUGAGGAUCACCCAUGUAGAAGGUCACCCUGAGAAGGCUUUAUGCCUA	–	–	411 nM	42.2 nM
CAAUAAGACACAGGAUAUCCAGACAGGGAAGAUGGAGAAGGGUGAUCAGAAAAGACAUGAGGAUCACCCAUGUCUCGUGCGAUG	631 nM	282 nM	–	–
CAAUCUCAGAUAGGAUAUAUAGGAUAACUUAAGACCUAACAUGAGGAUCACCCAUGUGAUUAUUCGUAGAAGGAUCAUUGAACU	226 nM	244 nM	–	–
CAAUUGGCACAGAAGGGUGACAUGAGGAUCACCCAUGUAGCGUGGCACUUAGGAGGAGCCACGCCACAGGAUAUGUGCGGGCAC	76.4 nM	111 nM	–	–
CAAUUUAUUACAGGAUAUACAAUACAAUGAUUAGUAGAAGGGUAUAAUACAUGAGGAUCACCCAUGUCAUGUGUCAUAAUAACC	–	–	35.8 nM	23.9 nM
CACCGUUAAGUAGGAUAUCGUACAUGAGGAUCACCCAUGUAAUAAAUGAGAAUUUCGGAUGUAUGCGAGAAGGACUAAAUCGGC	–	–	49.3 nM	43 nM
CACCGUUACCGAGGAUAUCGUACAUGAGGAUCACCCAUGUAAUAAAUGAGAAUUUCGGAUGUAUGCGAGAAGGCGGGAAUCGGC	–	–	34.1 nM	29.8 nM
CACCGUUAGUGAGGAUAUCUUACAUGAGGAUCACCCAUGUAAUAAAUGAGAAUUUCGGAUGUAUUAGAGAAGGCACAAAUCGGC	–	–	25.1 nM	24.3 nM
CACGGAUGAUCAGGAUAUGCUAAAGCAGGCUGACAUGAGGAUCACCCAUGUCCCAGAAACUGUGGGCAGAAGGGAUGUAAUGUU	49.8 nM	12.2 nM	–	–
CACGGUGAUGUAGGAUAUACGCUGGAAUACAGCGUAGAAGGACAUGAGGAUCACCCAUGUAGAGUGUCUCCAAAUAACACCGUG	–	–	43 nM	293 nM
CACUCGUGUCUAGGAUAUGAGUGACAAGCGCGAGAUUUUCUCACCGCUAGCUCAGAAGGAGACAUGAGGAUCACCCAUGUAAGG	–	–	165 nM	20.3 nM
CAGAAGUCAGGAUAUCCAUGGCGGCACUUGCGUGGUGGCGUGGAGAAGGGACAUGAGGAUCACCCAUGUAAAGG	–	–	171 nM	237 nM
CAGCAAAAGUAGAAGGCAGUACUGAUUCAGUACUGAGGAUAUACAUGAGGAUCACCCAUGUGUUCCAGCUGAAUAAUAAAAUAA	–	–	8.89 nM	116 nM
CAGCAAUGUGAGAAGGCUGCUCCGAUAAGGAGCAGAGGAUAUUACAUGAGGAUCACCCAUGUAUGAACCAAUAGCUGAAAUAAA	–	–	6.01 nM	28.3 nM
CAGCAUCAUGUAGGAUAUGCGUGGCGAAGCUAUGCAGAAGGACAUGAGGAUCACCCAUGUCUUAGCUAGCGUACUAGCUUGCUG	–	–	7.5 nM	21.4 nM
CAGCCCUGAGGAUAUCCAUCCUUGUACAUGAGGAUCACCCAUGUUUUCCUCUGGGCUUUGGGAGAAGGCAGGUAUC	–	–	74.6 nM	77.1 nM
CAGCCCUGAGGAUAUCCCUACUUGUACAUGAGGAUCACCCAUGUCCUCCUCCGGGCUUCGGGAGAAGGCAGGUCUC	–	–	15.8 nM	–
CAGCCCUGAGGAUAUCCCUCCUUGUACAUGAGGAUCACCCAUGUUCUCCUCUGGGCUUUGGGAGAAGGCAGGUCUC	–	–	26.8 nM	26.4 nM
CAGCGAAAGCUGAAUCUGUAGAGAGAGGAUAUACGUCAUAAGGUGCAUACAUGAGGAUCACCCAUGUAGAAGGCUCUCUACAGU	–	–	25.3 nM	603 nM
CAGCGAUAGCUAAAGUAUCUAUCAGAGGAUAUUUAUGAAACAUGAGGAUCACCCAUGUGAAACUGGGAGAAGGCUGAUAGAUAG	11.9 nM	5.47 nM	–	–
CAGCGAUAGCUGAACAAUCUAUCACAGGAUAUUCAUGAAACAUGAGGAUCACCCAUGUGAAAUUGGGAGAAGGGUGAUAGAUUG	12.7 nM	5.36 nM	–	–
CAGCGCUGUCGAGAGGAUAUGCGGUGAUGGACAUGAGGAUCACCCAUGUUAGCGAUAGUAUUACGGUAGAAGGCUCUACAGCUGC	92.2 nM	16.7 nM	–	–
CAGCUCUGAGGAUAUCCAUCCUCCUACAUGAGGAUCACCCAUGUUUCCCUCUGGGUUUUCGGAGAAGGCAGUUUUU	–	–	248 nM	425 nM
CAGCUGAAAGUCAGGAUAUCUAGAGCCUCGGCUCUAGAGAAGGGACAUGAGGAUCACCCAUGUCACUCCAGCUG	–	–	18.4 nM	20 nM

Sequence	apparent Kd [1]	apparent Kd [2]	apparent Kd [3]	apparent Kd [4]
CAGGAGAACACAGGAUAUCCGUAAAACAUGAGGAUCACCCAUGUUUGUGGCCCGCCAGGGCUGACGGAGAAGGGUGACUCGCAC	6.69 nM	5.61 nM	–	–
CAGGGUCGUAUUCAGCCCGUCCACAUGAGGAUCACCCAUGUCAAGGAUAUAGCUUAAAAUACAAACUAGAAGGUGACGCUGGGU	–	–	21.7 nM	83.8 nM
CAGGUAGACUGAGGAUAUACAGACCUAGUCUAUCUAGGUCAAUUAACCACAUGAGGAUCACCCAUGUAGAAGGCAGUCUGCCUG	–	–	15.9 nM	21.4 nM
CAGGUAGCUACAGGAUAUACACAGCUCAGUAAACUGAGCAAAAGAACUACAUGAGGAUCACCCAUGUAGAAGGGUAGCUGCCUG	–	–	16.8 nM	18.8 nM
CAGGUCUGAGGAUAUCCAUCUUCAUACAUGAGGAUCACCCAUGUUUACCUUUGGGUUUUUGGAGAAGGCAGUUUUU	–	–	188 nM	243 nM
CAGUACAGAGGAUAUACAUGAGGAUCACCCAUGUGUUUCAGCUAGGAGACUAGCGAAAGUAGAAGGCUGUACUG	–	–	9.57 nM	25.1 nM
CAGUACUGAGGAUAUACAUGAGGAUCACCCAUGUGUUCCAGCUAGGAAACUAGCAAAAGUAGAAGGCAGUUCUG	–	–	20.2 nM	182 nM
CAGUACUGAGGAUAUACAUGAGGAUCACCCAUGUGUUCCAGCUAGGAAGCUAGCAAAAGUAGAAGGCAGUACUG	–	–	26.2 nM	276 nM
CAGUGCAAUGUAGGAUAUGCUCAGGAAUACUGAGCAGAAGGACAUGAGGAUCACCCAUGUAAAAUGAAAGAUAAUAAAGCACUG	–	–	16.1 nM	51 nM
CAUCCACAUGAGGAUCACCCAUGUGAGGAUAUGAUACUAUGUACUUCGGUACAUAGUAUCAGAAGGCACAGGUG	–	–	120 nM	37.4 nM
CAUCUCUAUGUAGGAUAUAGGACAACAACAGCACUAGAAGGACAUGAGGAUCACCCAUGUACACUACUCGCGUCAUCGUCUCGC	–	–	6.01 nM	6.22 nM
CAUGUCCUCACAGGAUAUGCACCACUUUGUGGUGCAGAAGGGUGAAUACAUGAGGAUCACCCAUGUGGACAUGAUAUAUUUAAG	1200 nM	75.4 nM	–	–
CAUGUCCUCACAGGAUAUGCACCACUUUGUGGUGCAGAAGGGUGAAUACAUGAGGAUCACCCAUGUGGACAUGAUAUAUUUAAU	1140 nM	72.2 nM	–	–
CAUUAAUUCAUUAUAGUUAUUAUACAGGAUAUGUUACAUGAGGAUCACCCAUGUAUUCAUGGUAAACAGAAGGGUAAUACUAGU	–	–	11.1 nM	15.8 nM
CAUUCCCGUCGAGGAUAUAUUAUAUGACAACAAACACAUACAUGAGGAUCACCCAUGUCCCAUGUAUAGAAGGCGACCUGCGUC	46.6 nM	99.3 nM	–	–
CCACGGUAUGUAGGAUAUGCAUAGCAUUGCUAUGCAGAAGGACAUGAGGAUCACCCAUGUAUGUAUUCCAUACUAAUCCCGUGA	–	–	5.96 nM	5.3 nM
CCACGGUAUGUAGGAUAUGCAUAGCAUUGCUAUGCAGAAGGACAUGAGGAUCACCCAUGUAUGUAUUCCAUACUAAUCCCGUGG	–	–	5.5 nM	5.69 nM
CCACGUCACAUAUACAUGAGGAUCACCCAUGUCAAAAGACAUGAGGAUAUGGAUCCUAAUUGGAUCCAGAAGGCAUGGACGUGG	757 nM	50.8 nM	–	–
CCAGAUAUGUGAGGAUAUAGAGUGGAAUACACUCUAGAAGGUAUGUGAAAACAUGAGGAUCACCCAUGUGAUUGAUUAUCUGGA	28.2 nM	27.3 nM	–	–
CCAGAUUUCACAGGAUAUAUUGAUGACAUGAGGAUCACCCAUGUACCGGCAGUAGAAGGGUGAACGCACGUGACCACGUGCGUG	54.1 nM	14.9 nM	–	–
CCAGCGUAUGUGAGGAUAUGCUGGUCCUUGGAUCAGCAGAAGGCACAUGAGGAUCACCCAUGUGAUAACGUUGG	–	–	59.5 nM	261 nM
CCAGCGUGUGUGAGGAUAUGCUGGUCCUUGGAUCAGCAGAAGGCACAUGAGGAUCACCCAUGUGAGGACGUUGG	–	–	22.4 nM	94.5 nM
CCAGGCUGUGUGAGGAUAUGCUGGUCCUUGGAUCAGCAGAAGGCACAUGAGGAUCACCCAUGUGAAAAGCUUGG	–	–	17.4 nM	57.6 nM
CCAGGCUUCGAGAAGGACAUGAGGAUCACCCAUGUGCGUGUAAAACAGCCGUGAGGCUGCAUCAUGUAGGAUAUCGGAGUCUGC	–	–	293 nM	88.9 nM
CCAGUGUAAGGAUAUGACAAUGGUAUCUUCGGAUACCAUUGUCAGAAGGUACAUGAGGAUCACCCAUGUAACAC	–	–	16.6 nM	26.5 nM
CCAUCAGCGAACGAUACGAAUGGACAUGAGGAUCACCCAUGUAGAAGGACAGGAGAAUAACGGCUGUAGGAUAUACAUUUAGUG	–	–	40.3 nM	31.2 nM
CCAUGAACAGGAUAUCUUCCUCCGAACAUGAGGAUCACCCAUGUAACUGUGUAGCAUGACAGAGAAGGGUUUAUGG	–	–	99.5 nM	56.7 nM
